# CHRM4 agonist: agonists of human muscarinic M4 receptor (CHRM4) | P08173 | CHO-K1 hM4/Gqi5, Fluo-8 calcium fluorescence; vehicle 0%, full acetylcholine response 100% | activation, % at 3 µM | hit rate 0.14% among 360,000;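 active = activation above the run mean over all test wells plus 3 SD, cut at about 32% in these data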;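 note: peak over basal fluorescence ratio per well then scaled between controls; 0% = DMSO wells and 100% = acetylcholine at EC100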
# TAAR1 ag: agonists of human TAAR1; CHO RD-HGA16 TAAR1, Fluo-8 calcium fluorescence; vehicle wells 0%, saturating PEA agonist 100%; activation, % at 3 µM; Q96RJ0; hit rate 0.99% among 360,000; AID 624467;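 active = activation above the mean activation of all test compounds in the run plus 3 SD, cut at about 38% in these data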
# Target sequence (Q96RJ0 whole entry, looked up): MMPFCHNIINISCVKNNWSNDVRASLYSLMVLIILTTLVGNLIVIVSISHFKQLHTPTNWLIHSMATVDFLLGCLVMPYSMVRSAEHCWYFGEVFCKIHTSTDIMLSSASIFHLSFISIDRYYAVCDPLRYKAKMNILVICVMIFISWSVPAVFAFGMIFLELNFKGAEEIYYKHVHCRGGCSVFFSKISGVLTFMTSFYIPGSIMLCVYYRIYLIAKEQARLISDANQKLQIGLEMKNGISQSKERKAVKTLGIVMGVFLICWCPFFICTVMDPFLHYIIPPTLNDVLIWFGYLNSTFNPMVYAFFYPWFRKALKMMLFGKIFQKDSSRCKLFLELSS
#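 Test system: RD-HGA16 (CHO) cells co-expressing Gα16 and hTAAR1; dosing: one-point dosing at 3 µM (nominal); timing: 17-24 h seeding, 75 min 37 °C dye, 30 min RT; signal: kinetic Fluo-8 calcium fluorescence; read-out basis: % activation relative to PEA EC100 response; controls: DMSO and PEA EC100; replicates: n 1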
# TAAR1 antagonist: human TAAR1 antagonism. Q96RJ0. CHO RD-HGA16 TAAR1, Fluo-8 calcium fluorescence, antagonist. inhibition, % at 3 µM. hit rate 1.5% among 360,000. AID 624466;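 active = inhibition above a per-plate cutoff, the mean inhibition of test compounds on that plate plus 3 SD, cut at about 49% in these data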;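 note: 0% = DMSO plus EC80 beta-PEA response and 100% = DMSO alone without agonist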
#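 Material: CHO RD-HGA16 cells bearing hTAAR1; compound dosing: one-point dosing, 3 µM nominal final; schedule: dye loading 75 min at 37 °C, then 30 min room temperature; measured by: calcium fluorescence with Fluo-8; control set: vehicle and agonist controls; replication: n of 1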
# M4 antag: antagonists of human muscarinic M4 receptor (CHRM4) | CHO-hM4 cells, ACh EC80, Fluo-8 calcium fluorescence | inhibition, % at 3 µM | hit rate 0.73% among 360,000 | AID 624125;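 active = inhibition above its plate's cutoff, the mean inhibition of sample wells plus 3 SD, cut at about 27% in these data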;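 note: 0% = acetylcholine EC80 with DMSO and 100% = DMSO without agonist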
# CHRM4 PAM: potentiates acetylcholine response at human M4 receptor; P08173; CHO-K1 hM4/Gqi5, Fluo-8 calcium fluorescence, ACh EC20; 0% = ACh EC20, 100% = maximal ACh; activation, % at 3 µM; hit rate 0.4% among 360,000;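 active = activation above its plate's cutoff, the mean activation of sample wells plus 3 SD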
# nonsel antag count: nonselective antagonist in TAAR1 antagonist counter-screen; AID 651780; counterscreen cell line, calcium fluorescence, antagonist mode; inhibition, % at 3 µM; shares compounds with TAAR1 antagonist; hit rate 77% among 2,400; in the data active = inhibition above about 22%;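 note: CHO-Ga16 host cells stimulated with ATP at an EC80 level; 0% = agonist EC80 plus vehicle and 100% = vehicle without agonist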
# TAAR1 ant conf: confirmation of human TAAR1 antagonists; shares compounds with TAAR1 antagonist; TAAR1-expressing cells, fluorescence antagonist read-out; inhibition, % at 3 µM; hit rate 40% among 2,400; AID 651785; in the data active = inhibition above about 49%;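 note: CHO-Ga16 host cells challenged with agonist PEA near its EC80; 0% = agonist at EC80 plus vehicle and 100% = vehicle with no agonist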
# Ga16 ag counter: nonselective Ga16 agonism, counter-screen; AID 651953; Ga16-expressing cells, calcium fluorescence, agonist counterscreen; activation, % at 3 µM; hit rate 18% among 2,400; shares compounds with TAAR1 antagonist; in the data active = activation above about 12%;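 note: 0% = vehicle wells and 100% = saturating stimulus response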
# TAAR1 ag counter: activates human TAAR1 in antagonist counter-screen. shares compounds with TAAR1 antagonist. hTAAR1 cell line, fluorescence activation, agonist mode. activation, % at 3 µM. hit rate 2% among 2,400. AID 651955; in the data active = activation above about 37%;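 note: CHO cells stably expressing TAAR1 with calcium dye readout; 0% = DMSO vehicle and 100% = full agonist response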
# * marks the source's active call; other numbers are inactive results; / = no result given; ! = a repeat was not active. Shown are actives, neighbours in structure and some others; about 3% of the full set was active somewhere.
SMILES,CHRM4 agonist,TAAR1 ag,TAAR1 antagonist,M4 antag,CHRM4 PAM,nonsel antag count,TAAR1 ant conf,Ga16 ag counter,TAAR1 ag counter
CCC(=O)CN(Cc1cc(OC)ccc1OC)S(=O)(=O)c1ccccc1Br,1.8,3.0,-28.2,7.5,-5.0,/,/,/,/
COC(=O)C1=C(C)N(C)C(=NCc2ccccc2C(F)(F)F)NC1c1ccc(C(F)(F)F)cc1 (stereo unspecified),/,18.5,24.4,/,/,/,/,/,/
CCc1ccc(C(=O)NNC(=O)CN2C(=O)NC3(CCCC3)C2=O)cc1,0.6,0.1,-0.4,1.6,3.9,/,/,/,/
COc1cc(NC(=S)NC(=O)c2ccccc2F)ccc1NC(=O)c1cccs1,-0.1,5.5,-12.5,0.9,-13.7,/,/,/,/
COc1ccc(/C=N/NC(=O)c2ccn[nH]2)cc1COc1ccc([N+](=O)[O-])c(C)c1,2.1,8.6,40.3,-18.9,-2.1,/,/,/,/
OC(c1ccccc1)(c1ccccc1)C1CCN(CCCOc2cccnc2)CC1,/,-0.5,-8.3,/,/,/,/,/,/
Cc1ccc(C)c(/C=N/Nc2ccccn2)c1,-0.4,-3.7,104.7*,0.0,11.3,-1.8,-0.4,1.4,0.5
O=C1NC[C@@H](CCCCN2C[C@H](Cc3ccccc3)N(CCc3ccc(O)cc3)C(=O)C2=O)N(CCc2ccccc2)C1=O,0.6,3.9,-7.5,-0.5,5.3,/,/,/,/
Cc1ccc(S(=O)(=O)N2[C@H](CC(=O)c3ccc(F)cc3)OC[C@@H]2C(C)C)cc1,-0.1,3.7,-30.3,-12.2,4.4,/,/,/,/
COc1ccc([C@H]2CN(c3ccc(OC)cc3)C(=O)[C@@H]2CC(=O)Nc2ccc(Br)cc2)cc1,1.1,0.1,5.0,-20.9,-0.1,/,/,/,/
C[C@H](CO)N1C[C@H](C)[C@H](CN(C)C(=O)Nc2cccc(F)c2)Oc2cc(Br)ccc2S1(=O)=O,/,9.3,11.3,/,/,/,/,/,/
COc1ccc(-c2csc3nc(-c4cccnc4)nc(N4CCC(C(N)=O)CC4)c23)cc1OC,12.0,20.1,52.5*,-17.7,-1.7,18.5,33.0,9.4,7.9
COc1cc(OC)cc(C(=O)NCC2CCN(C(=O)C(=O)c3cccs3)CC2)c1,/,0.1,-0.3,/,/,/,/,/,/
COc1ccc(NC(=O)N(C)[C@H]2C[C@H]3c4[nH]c5c(-c6ccccc6)cccc5c4CCN3C(=O)[C@H]2[C@H](C)O)cc1,/,15.5,69.2*,/,/,41.2*,53.0*,8.0,5.7
CC(C)N1C(=O)NC2NC(=O)N(C(C)C)C21 (stereo unspecified),0.4,0.8,-2.7,7.4,-2.9,/,/,/,/
COC(=O)[C@]12C[C@H](CC(=O)NCC3CCCCC3)C(=O)N(Cc3ccccc3)C1=C[C@H](C1CCCC1)O[C@@H]2C,/,-2.5,-28.6,/,/,/,/,/,/
C=CC[C@H](CC(=O)N(CCO)Cc1ccccc1)C(=O)N[C@@H](COC(=O)[C@@H](CC=C)CC(=O)OC(C)(C)C)Cc1c[nH]c2ccccc12,16.4,22.3,68.3*,2.3,-10.1,32.4*,48.2,7.2,3.0
COc1ccc(C(C)=O)cc1COC(=O)[C@H](Cc1ccccc1)NC(=O)c1ccco1,15.6,8.3,55.9*,-1.9,-9.2,22.3*,43.9,9.9,12.8
COc1ccc(C(C)(C)C)cc1NC(=O)COC(=O)CN1C(=O)NC2(CCCCC2C)C1=O (stereo unspecified),4.3,0.8,-3.2,7.1,-2.4,/,/,/,/
O=S1(=O)CCSC[C@@H](CN2CCCC2)N1,/,4.0,-29.2,/,/,/,/,/,/
CCOC(=O)CSc1c(-c2ccc(Cl)cc2)[nH]c2ccccc12,-0.2,-0.1,37.5,0.9,-19.8,/,/,/,/
Cc1ccc(Cc2c(-c3cccc(Br)c3)nc3c4ccccc4ccn23)cc1,/,0.5,-18.6,/,/,/,/,/,/
O=C(CSc1n[nH]c(=O)n1C1CC1)Nc1cc(Cl)ccc1Oc1ccccc1,22.0,21.5,79.0*,46.8*,-16.5,46.6*,65.7*,13.8*,12.7
O=C1CC(N(O)C2CC(=O)N(Cc3ccccc3)C2=O)C(=O)N1Cc1ccccc1 (stereo unspecified),11.0,17.3,68.2*,19.2,-13.8,32.6*,53.6*,10.5,11.9
COc1cccc(C(=O)Nc2c(C(N)=O)oc3ccccc23)c1,17.5,12.2,56.0*,0.1,-11.8,24.2*,40.7,7.2,9.2
SMILES,CHRM4 agonist,TAAR1 ag,TAAR1 antagonist,M4 antag,CHRM4 PAM,nonsel antag count,TAAR1 ant conf,Ga16 ag counter,TAAR1 ag counter
CCN(CC(=O)Nc1c(F)cccc1F)C(=O)CSc1ccccc1,0.3,-2.0,96.9*,2.1,-3.6,3.1,-2.8,5.0,10.5
O=c1c2ccccc2nc(/C=C/c2cc(Br)ccc2O)n1CCCO,24.5,13.0,57.8*,7.7,-13.1,12.7,19.8,5.6,10.7
COc1ccc(-c2ccc3c(n2)CCCN3S(=O)(=O)c2ccccc2)cc1,/,7.2,77.9*,/,/,37.7*,52.1*,9.9,7.9
Cc1ccc(NC(=O)CN(C)C(=O)c2cc(-c3cccs3)nn2-c2ccccc2)cc1,1.2,4.8,54.5*,-5.7,12.9,22.3*,39.1,6.3,4.9
C#CCOCCOCCOCCNc1nc(N2CCN(C(=O)CCCCCCCCCCNC(=O)[C@H]([C@@H](C)CC)n3cc(CCCCCN)nn3)CC2)nc(N2CCN(C(=O)CCCCCCCCCCNC(=O)[C@H]([C@@H](C)CC)n3cc(CCCCN=C(N)N)nn3)CC2)n1,-1.1,/,/,13.7,-10.4,/,/,/,/
CCN(Cc1ccccc1)C(=O)c1nn(-c2ccc(OC)cc2)c(=O)c2c1c1ccccc1n2C,10.5,4.6,84.8*,19.3,-17.5,33.9*,46.9,8.2,6.8
C[C@@H]1COc2cc(N3CCCC3)ccc2S(=O)(=O)N1,/,-0.8,26.9,/,/,/,/,/,/
Cc1cccc2c1Sc1ccccc1CC2=O,-1.3,6.6,7.8,-14.6,13.8,/,/,/,/
CCCS(=O)(=O)NC(=O)C1(C)CCN(C(=O)c2cccs2)C1 (stereo unspecified),0.3,3.2,-31.8,-9.4,3.7,/,/,/,/
C[C@H]1COc2cc(NCCCN3CCOCC3)ccc2S(=O)(=O)N1,/,1.2,5.1,/,/,/,/,/,/
CCOC(=O)C1=C[C@@H](C(C)(C)C)N(S(=O)(=O)c2ccc([N+](=O)[O-])cc2)[C@H]1c1ccccc1,2.3,1.7,-6.5,6.7,-10.1,/,/,/,/
O=C(COc1ccccc1[N+](=O)[O-])Nc1ccc(N2CCN(C(=O)c3cccs3)CC2)cc1,25.2,22.0,92.1*,-11.0,-17.1,49.7*,70.5*,21.6*,21.5
C[C@@H](O)Cc1cn(CC(=O)NCCCCCCCCCCC(=O)N2CCNCC2)nn1,1.2,1.9,3.6,3.7,4.5,/,/,/,/
COc1ccc(-c2ccc(/C=N/N3C(=O)C4C5C=CC(C6CC56)C4C3=O)o2)c([N+](=O)[O-])c1 (stereo unspecified),8.2,17.4,56.2*,2.4,2.8,30.8*,51.8*,9.9,9.5
CC(=O)Nc1ccc(NC(=O)c2ccc(-c3c(C)noc3C)c3ccoc23)cc1,11.2,6.3,-7.3,-12.2,-5.2,/,/,/,/
